# Source: PubChem (Broad Institute)
# Statin myotox sup: suppressors of simvastatin-induced myotoxicity in C2C12 myotubes; rescue of ATP level, % at 7.49 µM; 0.78% of 330,000 active; ATP luminescence, 48 h; scaled: DMSO 0, geranylgeraniol control 100; AID 602340;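 active = mean ATP rescue above about 67%, or every replicate alone reaching that limit, limit read from the data, passing the limit was not always enough; inconclusive = no clear call, values can overlap the other calls; inactive = mean under the limit and some replicate under it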;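 note: myotubes were challenged with 10 µM simvastatin during compound exposure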
# PDI turbidity: blocks human protein disulfide isomerase activity; PDI insulin aggregation turbidity, A650, 90 min; inhibition, % at 10 µM; 0.052% of 350,000 active;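 active = mean inhibition across replicates of 30% or more, whatever share of single replicates reach that level; inconclusive = mean inhibition below 30% while every single replicate reaches 30%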
# ERp5 block: inhibitors of human ERp5; ERp5 insulin aggregation, absorbance 650 nm, 90 min; inhibition, % at 9.99 µM; 0.05% of 350,000 active;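 active = mean replicate inhibition above about 25%, with every replicate also reaching it, limit read from the data, passing the limit was not always enough; inconclusive = only one of those two criteria met; inactive = neither criterion met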
# Target sequence (Q15084 whole entry, looked up): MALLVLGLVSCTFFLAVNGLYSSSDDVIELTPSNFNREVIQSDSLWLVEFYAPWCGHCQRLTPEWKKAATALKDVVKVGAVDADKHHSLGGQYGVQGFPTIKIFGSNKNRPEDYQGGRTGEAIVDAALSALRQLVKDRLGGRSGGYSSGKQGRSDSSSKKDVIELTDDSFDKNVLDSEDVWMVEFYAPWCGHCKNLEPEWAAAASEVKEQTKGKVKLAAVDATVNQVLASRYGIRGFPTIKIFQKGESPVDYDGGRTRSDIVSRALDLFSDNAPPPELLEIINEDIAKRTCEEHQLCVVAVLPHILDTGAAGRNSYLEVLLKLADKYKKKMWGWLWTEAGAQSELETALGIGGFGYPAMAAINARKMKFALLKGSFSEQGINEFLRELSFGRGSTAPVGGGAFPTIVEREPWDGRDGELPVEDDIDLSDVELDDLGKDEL
# DENV2 CPE: protects cells from dengue virus 2 cytopathic effect | 1.7% of 350,000 active | DENV2-infected cells, cytopathic effect rescue, plate reader | CPE inhibition, % at 9.99 µM; in the data active = CPE inhibition above about 20%, passing the limit was not always enough; inconclusive = no clear call, values can overlap the other calls; tested in BHK-21 cells;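 note: 0% = median of neutral control wells and 100% = median of positive control wells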
# F508del corr: CFTR F508del correction in bronchial cells. AID 720511. 0.36% of 350,000 active. CFBE cells, YFP halide quenching; stimulated with forskolin plus potentiator P3; % fluorescence drop versus neutral controls. activity (quench increase), % at 7.58 µM;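 active = mean added fluorescence quench of at least 8% versus neutral control, with both replicates also reaching 8%; inconclusive = only one of the mean or replicate conditions met; inactive = mean below 8% and not both replicates reaching 8%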;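 note: cells transiently co-express mutant CFTR-F508del with the halide-sensitive YFP; corrector assay measuring rescue of mutant channel to the surface after 24 h compound exposure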
# Cneo AK release: causes C. neoformans cell lysis; lysis activity, % at 15 µM; 0.2% of 360,000 active; adenylate kinase release luminescence, 4 h; normalised: neutral wells 0, clomiphene wells 100;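 active = mean lysis activity across replicates of at least 80%, whatever share of replicates individually reach that level; inactive = mean lysis activity below 80%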
#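 Material: C. neoformans cells | Amount: Yeast cell density of 5 × 10^6 cells/mL | Medium: Fresh YPD growth medium | Dosing: Single dose | Times: Static 4 h at 37 °C with compound, 1 h detection | Detection: AK luminescence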
# An asterisk follows results filed as active; ? = inconclusive; nt = not tested or not shown; ! = not confirmed by another sample. Most compounds without a hit are left out; they make up all but 2.3% or so of the library.
SMILES,Statin myotox sup,PDI turbidity,ERp5 block,DENV2 CPE,F508del corr,Cneo AK release
N#C[C@H]1[C@@H](c2ccc(-c3cccc(F)c3)cc2)[C@H](CO)N1C(=O)NC1CCCC1,-24,nt,-3,-1,0,0
CCN1CCN(C2=C(NS(=O)(=O)c3ccc(NC(C)=O)cc3)C(=O)c3ccccc3C2=O)CC1,3,3,2,8,-1,-2
COc1ccc(S(=O)(=O)Nc2cccc3c2O[C@H](CN(C)S(C)(=O)=O)[C@H](C)CN([C@H](C)CO)C3=O)cc1,nt,nt,-1,2,-1,50
C[C@@H]1CN([C@@H](C)CO)C(=O)c2cccc(NC(=O)c3cnccn3)c2O[C@@H]1CN(C)Cc1ccc(C(F)(F)F)cc1,-52,nt,-8,22*,0,-13
C[C@H]1C=C(C(=O)N2CCN(Cc3ccc4c(c3)OCO4)CC2)O[C@@H](OCc2ccc(CO)cc2)C1,13,5,-2,24*!,0,-4
COCCNC(=O)C1CC2Cn3c(nc4cc5ccccc5cc43)C2N1C (stereo not drawn),-14,3,3,12,2,3
COc1cccc(C(=O)Nc2ccc3c(c2)C(=O)N(C)C[C@@H](OC)[C@H](C)CN[C@@H](C)CO3)c1,-4,nt,-6,-3,0,1
COc1ccccc1/C=C/C(=O)Nc1ccc2c(c1)CCC2,nt,6,nt,nt,nt,nt
CCCCNC(=O)c1ccc(NS(=O)(=O)c2ccc3[nH]c(=O)[nH]c3c2)cc1,6,-5,5,23*,3,-1
O=C(N[C@H]1CC[C@@H](CC(=O)N2CCc3ccccc3C2)O[C@H]1CO)C1CCC1,-1,nt,0,17,0,-1
COc1cccc(/C=N/NC(=O)C(=O)N/N=C/c2cccc(OC)c2O)c1O,nt,1,1,1,10*,nt
CCCNC(=O)Nc1ccc2c(c1)OC[C@@H](C)N(S(C)(=O)=O)C[C@@H](C)[C@H](OC)CN(C)C2=O,nt,nt,nt,43*,0,nt
Cc1cccc(C)c1OCC(O)Cn1ccnc1C (stereo not drawn),17,9,2,40*,4,1
O=S(=O)(N[C@@H]1CC[C@@H](CCn2cc(-c3cccnc3)nn2)O[C@@H]1CO)c1ccc(F)cc1,6,nt,-1,-5,-2,-4
CCC(=O)N1CC[C@@H]2[C@@H](CO)Nc3ccc(C#Cc4cccnc4)cc3[C@@H]21,-28,nt,7,-1,0,12
COc1ccc(CCNC(=O)/C=C\c2ccccc2)cc1OC,nt,23,1,0,nt,0
C[C@@H]1CN([C@H](C)CO)C(=O)c2cc(NC(=O)Nc3ccccc3)ccc2O[C@@H](C)CCCCO[C@@H]1CN(C)C(=O)C1CCCCC1,nt,nt,-3,71*,0,0
C[C@H]1CCCCO[C@H](CN(C)C(=O)Nc2ccc(F)cc2)[C@@H](C)CN([C@@H](C)CO)C(=O)c2cc(NC(=O)Nc3ccc(F)cc3)ccc2O1,nt,nt,-5,46*,-2,-1
COc1cccc(NC(=O)N(C)C[C@H]2OCc3ccccc3-c3c(n(C)c4ccccc34)C(=O)N([C@H](C)CO)C[C@H]2C)c1,nt,nt,7,4,8.4*!,nt
Cc1ccc(S(=O)(=O)N(C)C[C@H]2Oc3ccc(NC(=O)Cc4cn(C)c5ccccc45)cc3C(=O)N([C@@H](C)CO)C[C@H]2C)cc1,13,nt,nt,nt,2,-1
CCOc1ccccc1OCCCCCc1c(C)n[nH]c1C,6,22,nt,nt,nt,4
O=C(CN1CCN(c2cccc(C(F)(F)F)c2)CC1)N(C1CCCC1)C1CCS(=O)(=O)C1 (stereo not drawn),1,-1,1,51*,6,2
CS(=O)(=O)N1CC(=O)N2[C@H](C1)[C@@H](c1ccc(Br)cc1)[C@@H]2CO,nt,nt,-2,16,4,nt
CC1C(=O)N(Cc2cn(CC3CCCCC3)nn2)CCS(=O)(=O)N1Cc1ccc(-c2ccc(Cl)cc2)cc1 (stereo not drawn),8,1,nt,nt,nt,-4
COc1ccc2c3c([nH]c2c1)[C@H](CO)N(C(=O)Nc1ccc(F)cc1)CC31CCN(C(=O)Nc2ccc3c(c2)OCO3)CC1,nt,nt,1,61*,0,nt
SMILES,Statin myotox sup,PDI turbidity,ERp5 block,DENV2 CPE,F508del corr,Cneo AK release
CCOC(=O)C1=C(C)NC(=O)NC1c1ccc(OC)c(CN2CCOCC2)c1 (stereo not drawn),79*,12,nt,nt,nt,7
CCC(=O)N1CC2(C1)[C@@H](c1ccc(-c3cccc(F)c3)cc1)[C@@H](CO)N2CC1CC1,nt,nt,-1,20*,3,nt
C[C@@H]1CN([C@@H](C)CO)C(=O)c2cc(NC(=O)C3CC3)ccc2O[C@H]1CN(C)Cc1ccc2c(c1)OCO2,-27,nt,-2,-11,1,101*
COc1ccccc1NC(=O)c1cc2ccc(O)cc2o/c1=N\O,69*,3,nt,nt,nt,-9
Cc1cccc(NC(=S)N2CCCCCC2)c1C,21,-5,3,55*,0,39
C[C@@H]1CCCCO[C@@H](CN(C)C(=O)Cc2ccccc2)[C@H](C)CN([C@H](C)CO)C(=O)c2cc(NC(=O)Nc3ccccc3)ccc2O1,nt,nt,5,-2,-2,4
Cc1noc(C)c1S(=O)(=O)Nc1ccc2c(c1)C(=O)N([C@H](C)CO)C[C@H](C)[C@H](CN(C)Cc1ccc(Cl)c(Cl)c1)OCCCC[C@@H](C)O2,35,nt,-14,0,6,2
C[C@H]1CCCCO[C@@H](CN(C)Cc2ccncc2)[C@@H](C)CN([C@@H](C)CO)C(=O)c2cc(NS(=O)(=O)c3ccc(F)cc3)ccc2O1,nt,nt,-3,-7,0,-1
C[C@@H]1CN([C@H](C)CO)C(=O)c2cc(NC(=O)NC3CCCCC3)ccc2O[C@@H]1CN(C)C(=O)Nc1ccc(F)cc1,-7,nt,-1,40*,0,11
CC(C)Cn1c(=S)[nH]c2cc(C(=O)NCc3ccccc3F)ccc2c1=O,-5,-6,16,62*,-2,-2
C[C@@H]1CCCCO[C@@H](CN(C)S(=O)(=O)c2ccccc2)[C@H](C)CN([C@H](C)CO)C(=O)c2cc(NC(=O)Cc3ccccc3)ccc2O1,nt,nt,1,-9,0,-4
C[C@H]1CN([C@@H](C)CO)C(=O)Cc2cc(NC(=O)Cc3ccccc3)ccc2O[C@@H]1CN(C)Cc1ccc(C(F)(F)F)cc1,37,nt,-2,?,4,4
COC(=O)C[C@@H]1CC[C@H]2[C@@H](COC[C@@H](O)CN2C(=O)Nc2cccc(F)c2)O1,-6,nt,0,0,1,-4
CN(C)CCCN1c2ccccc2Sc2ccc3ccccc3c21,nt,-3,10,43*,1,nt
C[C@H]1CN([C@@H](C)CO)C(=O)Cc2cc(NC(=O)Nc3cccc4ccccc34)ccc2O[C@H]1CN(C)Cc1ccc(C(=O)O)cc1,1,nt,2,5,0,8
COc1cccc2c1C(=O)c1c(O)c3c(c(O)c1C2=O)CC(O)(C(=O)CO)CC3OC1CC(N(C)C)C(O)C(C)O1 (stereo not drawn),nt,12,-2,-3,25*,nt
CC(CN1CCN(Cc2ccccc2)CC1)c1ccccc1 (stereo not drawn),-3,-4,-3,-5,4,-2
CC(C)NC(=O)Nc1ccc2c(c1)C(=O)N([C@@H](C)CO)C[C@@H](C)[C@H](CN(C)Cc1ccc(C(=O)O)cc1)OCCCC[C@@H](C)O2,nt,nt,-1,22*,0,1
COc1ccc(NC(=O)N(C)C[C@H]2Oc3ccc(NS(=O)(=O)c4ccccc4)cc3C(=O)N([C@@H](C)CO)C[C@@H]2C)cc1,nt,nt,33*,6,0,-2
CC(=O)c1ccc(OCCCC(=O)NC2CCCc3ccccc32)cc1 (stereo not drawn),nt,2,0,22*,-1,1
